Source: ChEMBL document CHEMBL2151003, “Synthesis and antitumor activity of ring A modified glycyrrhetinic acid derivatives” (Eur J Med Chem, 2011)
Calls of active or inactive are those of the source. The rule behind the calls is not given here.

How the values were obtained:
[1] = Cytotoxicity against human 518A2 cells after 96 hrs by SRB assay; format: functional, cell-based
Outline: (§1)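 Monolayer cultures in RPMI 1640 with 10% heat-inactivated FBS and penicillin/streptomycin, 37 °C, 5% CO2. Exponentially growing cells were seeded, then treated 24 h later with serial dilutions (0–30 µM; DMSO or DMF ≤0.5% final) for 96 h. Cells were fixed with 10% TCA at 4 °C, stained with 0.4% SRB and solubilized in 10 mM Tris base; A570 was read. IC50 came from semi-log dose–response curves, ≥3 independent experiments.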

DLD-1 = test: Cytotoxicity against human DLD1 cells after 96 hrs by SRB assay; format: functional, cell-based; outline: as §1
A549 [2] = test: Cytotoxicity against human A549 cells after 96 hrs by SRB assay; format: functional, cell-based; outline: as §1
[3] = Cytotoxicity against human A253 cells after 96 hrs by SRB assay; format: functional, cell-based; outline: as §1
[4] = Cytotoxicity against human Lipo cells after 96 hrs by SRB assay; format: functional, cell-based; outline: as §1
SW-1736 = test: Cytotoxicity against human SW1736 cells after 96 hrs by SRB assay; format: functional, cell-based; outline: as §1
8505C = test: Cytotoxicity against human 8505C cells after 96 hrs by SRB assay; format: functional, cell-based; outline: as §1
A549 [5] = test: Induction of apoptosis in human A549 cells assessed as apoptotic effect at 20 uM after 24 to 48 hrs by trypan blue cell counting analysis; format: functional
Outline: (§2)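 A549 cells (approx. 500,000 per flask) were grown 24 h, then given compound-containing medium for about 24–48 h. Collected cells were pelleted, washed in PBS and mixed 1:1 with 0.4% trypan blue in PBS, pH 7.2. An automated counter distinguished cells with intact and with damaged membranes. Results are % apoptosis ± standard error, 6 experiments each.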

A549 [6] = test: Induction of apoptosis in human A549 cells assessed as appearance of green fluorescent cells at 20 uM after 24 to 48 hrs by acridine orange/ethidium bromide staining based fluorescence microscopy; format: functional, cell-based
Outline: (§3)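 Approx. 500,000 A549 cells per flask were grown 24 h, then exposed to compound-containing medium for 24–48 h. Cells from the supernatant were pelleted, washed and resuspended in PBS, mixed with AO/EB and examined by fluorescence microscopy. Green fluorescence was scored as apoptotic and red nuclei as necrotic; the read-out is qualitative.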

HCT-116 = test: Cytotoxicity against human HCT116 cells after 96 hrs by SRB assay; format: functional, cell-based; outline: as §1
A-431 = test: Cytotoxicity against human A431 cells after 96 hrs by SRB assay; format: functional, cell-based; outline: as §1
HT-29 = test: Cytotoxicity against human HT-29 cells after 96 hrs by SRB assay; format: functional, cell-based; outline: as §1
MCF7 = test: Cytotoxicity against human MCF7 cells after 96 hrs by SRB assay; format: functional, cell-based; outline: as §1
A2780 = test: Cytotoxicity against human A2780 cells after 96 hrs by SRB assay; format: functional, cell-based; outline: as §1
A549 [7] = test: Induction of apoptosis in human A549 cells assessed as apoptotic effect at 4 uM after 24 to 48 hrs by trypan blue cell counting analysis; format: functional; outline: as §2
A549 [8] = test: Induction of apoptosis in human A549 cells assessed as appearance of green fluorescent cells at 4 uM after 24 to 48 hrs by acridine orange/ethidium bromide staining based fluorescence microscopy; format: functional, cell-based; outline: as §3
HCT-8 = test: Cytotoxicity against human HCT8 cells after 96 hrs by SRB assay; format: functional, cell-based
Outline: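 Monolayers in RPMI 1640 with 10% heat-inactivated FBS and penicillin/streptomycin, 37 °C, 5% CO2. Seeded day 0 and exposed 24 h later to serial dilutions (0–30 µM; DMSO or DMF ≤0.5% final) for 96 h. Cells were then fixed with 10% TCA at 4 °C, stained with 0.4% SRB, washed with 1% acetic acid and dissolved in 10 mM Tris, and A570 was read. IC50 from semi-log dose–response curves, ≥3 independent experiments.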

| Structure (SMILES) | IC50 [1] [µmol] | IC50 (DLD-1) [µmol] | IC50 (A549 [2]) [µmol] | IC50 [3] [µmol] | IC50 [4] [µmol] | IC50 (SW-1736) [µmol] | IC50 (8505C) [µmol] | Activity (A549 [5]) [%] | Activity (A549 [6]) | IC50 (HCT-116) [µmol] | IC50 (A-431) [µmol] | IC50 (HT-29) [µmol] | IC50 (MCF7) [µmol] | IC50 (A2780) [µmol] | Activity (A549 [7]) [%] | Activity (A549 [8]) | IC50 (HCT-8) [µmol] |
| --- | --- | --- | --- | --- | --- | --- | --- | --- | --- | --- | --- | --- | --- | --- | --- | --- | --- |
| COC(=O)[C@@]1(C)CC[C@]2(C)CC[C@]3(C)C(=CC(=O)[C@@H]4[C@@]5(C)CC[C@H](OC(=O)[C@@H](N)CSCc6ccccc6)C(C)(C)[C@@H]5CC[C@]43C)[C@@H]2C1 | 16.78 | > 30 | 17.9 | 15.84 | 16.72 | 15.69 | 15.45 | 60.64 | Active |  |  |  |  |  |  |  |  |
| CCOC(=O)[C@@]1(C)CC[C@]2(C)CC[C@]3(C)C(=CC(=O)[C@@H]4[C@@]5(C)CC=CC(C)(C)[C@@H]5CC[C@]43C)[C@@H]2C1 | > 30 | > 30 | > 30 | > 30 | > 30 |  |  |  |  | > 30 | > 30 | > 30 | > 30 |  |  |  |  |
| CCOC(=O)[C@@]1(C)CC[C@]2(C)CC[C@]3(C)C(=CC(=O)[C@@H]4[C@@]5(C)C[C@H]6O[C@H]6C(C)(C)[C@@H]5CC[C@]43C)[C@@H]2C1 | > 30 | > 30 | > 30 | > 30 | > 30 |  |  |  |  | > 30 | > 30 | > 30 | > 30 |  |  |  |  |
| COC(=O)[C@@]1(C)CC[C@]2(C)CC[C@]3(C)C(=CC(=O)[C@@H]4[C@@]5(C)CC/C(=N\O)C(C)(C)[C@@H]5CC[C@]43C)[C@@H]2C1 | 18.93 | 10.46 | 17.4 | 13.56 | 18.34 | 13 | 17.18 | 32.43 | Active |  |  |  | 15.95 | 6.18 |  |  |  |
| CCOC(=O)[C@@]1(C)CC[C@]2(C)CC[C@]3(C)C(=CC(=O)[C@@H]4[C@@]5(C)CCC(=O)C(C)(C)[C@@H]5CC[C@]43C)[C@@H]2C1 | > 30 | > 30 | > 30 | > 30 | > 30 | > 30 | > 30 |  |  |  |  |  | > 30 | > 30 |  |  |  |
| CCCCCCCCO/N=C1\CC[C@]2(C)[C@H]3C(=O)C=C4[C@@H]5C[C@@](C)(C(=O)OC)CC[C@]5(C)CC[C@@]4(C)[C@]3(C)CC[C@H]2C1(C)C | > 30 | > 30 | > 30 | > 30 | > 30 | 17.77 | > 30 |  |  |  |  |  | 26.35 | 19.73 |  |  |  |
| COC(=O)[C@@]1(C)CC[C@]2(C)CC[C@]3(C)C(=CC(=O)[C@@H]4[C@@]5(C)CC[C@@H](N)C(C)(C)[C@@H]5CC[C@]43C)[C@@H]2C1 | 2.74 | 3.21 | 3.33 | 2.44 | 3.3 | 2.84 | 2.33 |  |  |  |  |  | 2.55 | 3.42 | 64.88 | Active |  |
| CC1(C)[C@H](O)CC[C@]2(C)[C@H]3C(=O)C=C4[C@@H]5C[C@@](C)(C(=O)O)CC[C@]5(C)CC[C@@]4(C)[C@]3(C)CC[C@@H]12 | > 30 | > 30 | > 30 | > 30 | > 30 | > 30 |  |  |  | > 30 | > 30 | > 30 | > 30 |  |  |  | > 30 |
| COC(=O)[C@@]1(C)CC[C@]2(C)CC[C@]3(C)C(=CC(=O)[C@@H]4[C@@]5(C)CC[C@H](OC(=O)[C@@H](N)CSSC[C@H](N)C(=O)O[C@H]6CC[C@]7(C)[C@H]8C(=O)C=C9[C@@H]%10C[C@@](C)(C(=O)OC)CC[C@]%10(C)CC[C@@]9(C)[C@]8(C)CC[C@H]7C6(C)C)C(C)(C)[C@@H]5CC[C@]43C)[C@@H]2C1 | 24.54 | > 30 | 18.75 | 19.07 | 22.6 | 16.82 | 15.1 | 40.91 | Active |  |  |  |  |  |  |  |  |
| C=C(C)[C@@H]1CC[C@]2(C)[C@H](C(=O)C=C3[C@@H]4C[C@@](C)(C(=O)OCC)CC[C@]4(C)CC[C@]32C)[C@@]1(C)CCC(=O)OCC | 9.28 | > 30 | > 30 | > 30 | > 30 | 26.74 | > 30 |  |  |  |  |  | 25.42 | 5.89 |  |  |  |
| COC(=O)[C@@]1(C)CC[C@]2(C)CC[C@]3(C)C(=CC(=O)[C@@H]4[C@@]5(C)CCC(=O)C(C)(C)[C@@H]5CC[C@]43C)[C@@H]2C1 | > 30 | > 30 | > 30 | > 30 | > 30 | 29.09 | > 30 |  |  |  |  |  | > 30 | > 30 |  |  |  |
| CC1(C)C(=O)CC[C@]2(C)[C@H]3C(=O)C=C4[C@@H]5C[C@@](C)(C(=O)O)CC[C@]5(C)CC[C@@]4(C)[C@]3(C)CC[C@@H]12 | > 30 | > 30 | > 30 | > 30 | > 30 | > 30 |  |  |  | > 30 | > 30 | > 30 | > 30 |  |  |  | > 30 |
| CCOC(=O)[C@@]1(C)CC[C@]2(C)CC[C@]3(C)C(=CC(=O)[C@@H]4[C@@]5(C)CCC(=O)OC(C)(C)[C@@H]5CC[C@]43C)[C@@H]2C1 | > 30 | > 30 | > 30 | 28.73 | > 30 | 12.71 | > 30 |  |  |  |  |  | 20.58 | 15 |  |  |  |
| CCOC(=O)[C@@]1(C)CC[C@]2(C)CC[C@]3(C)C(=CC(=O)[C@@H]4[C@@](C)(CCC(=O)O)[C@H](C(C)(C)O)CC[C@]43C)[C@@H]2C1 | > 30 | > 30 | > 30 | > 30 | > 30 | > 30 | > 30 |  |  |  |  |  | > 30 | > 30 |  |  |  |
